Experimental data collected from several papers.
Each line is one published result; the experiments were not run side by side.
SIRT3: NAD-dependent protein deacetylase sirtuin-3, mitochondrial (SIRT3, Homo sapiens, UniProt Q9NTG7)
GABRA1: Gamma-aminobutyric acid receptor subunit alpha-1 (GABRA1, Homo sapiens, UniProt P14867)
PTGS1: Prostaglandin G/H synthase 1 (PTGS1, Ovis aries, UniProt P05979)

| SMILES | target | assay | test system | setting | inhibition |
| --- | --- | --- | --- | --- | --- |
| O=C(NC1CCC1)[C@H](Cc1c[nH]c2ccccc12)NC(=O)[C@H](CCCCNC(=S)NCc1cc(O)no1)NS(=O)(=O)c1cccc(F)c1 | SIRT3 | enzyme activity, inhibitor | – | 30 µM | 6% |
| CCCCCC1CC(=O)c2cc([N+](=O)[O-])ccc2O1 (stereo not shown) | SIRT3 | enzyme activity, inhibitor, fluorescence | – | 200 µM | 16% |
| O=C(Nc1cccc(C(=O)Nc2ccc3[nH]ncc3c2)c1)Nc1ccccc1F | BDNF/NT-3 growth factors receptor (NTRK2, Homo sapiens, UniProt Q16620) | enzyme activity, inhibitor, FRET | – | 1 µM | 27.8% |
| CCCCCCCCCCCCNC(=S)NCCCC[C@H](NC(=O)C1CCCCC1)C(=O)N[C@H](C)C(=O)N[C@@H](CCCNC(=N)N)C(N)=O | SIRT3 | enzyme activity, inhibitor | – | 10 µM | 41% |
| CN1CC(Oc2cnc(C#N)cc2-c2ccn3nc(NC(=O)C4CC4)cc3c2)C1 | Transcription initiation factor TFIID subunit 1-like (TAF1L, Homo sapiens, UniProt Q8IZX4) | enzyme activity, inhibitor | – | 1 µM | -5% |
| CC(=S)NCCCC[C@H](NC(=O)OCc1ccccc1)C(=O)N[C@@H](Cc1c[nH]c2ccccc12)C(=O)N[C@@H](CCC(=O)O)C(N)=O | SIRT3 | enzyme activity, inhibitor | – | 10 µM | 9% |
| CCN(Cc1ccccc1C(F)(F)F)C(=O)C1CCN(S(=O)(=O)c2ccc3[nH]ncc3c2)CC1 | Androgen receptor (Ar, Rattus norvegicus, UniProt P15207) | ligand displacement, radioligand | – | 10 µM | 11% |
| Cc1ccc(S(=O)(=O)n2cc(CCC3CC(=O)c4cc(Cl)cc(Br)c4O3)c3ccccc32)cc1 (stereo not shown) | SIRT3 | enzyme activity, inhibitor, fluorescence | – | 200 µM | 13% |
| CCCCCCCCCCCCNC(=S)NCCCC[C@H](NC(=O)OCc1ccccc1)C(=O)N[C@@H](Cc1c[nH]c2ccccc12)C(=O)N[C@@H](CCNC(=N)N)C(N)=O | SIRT3 | enzyme activity, inhibitor | – | 10 µM | 48% |
| Oc1cccc(Nc2nc(-c3ccc(F)cc3F)cs2)c1 | GABRA1 | cell-free assay | – | 10 µM | -27.3% |
| CCCCCC1CC(=O)c2cc(OC)ccc2O1 (stereo not shown) | SIRT3 | enzyme activity, inhibitor, fluorescence | – | 200 µM | 9.5% |
| CN(C)C1CCN(CC#Cc2nn(C3CCCC3)c3nc(NCc4ccccc4)ncc23)C1 (stereo not shown) | Serine/threonine-protein kinase Nek2 (NEK2, Homo sapiens, UniProt P51955) | enzyme activity, inhibitor, FRET | – | 0.1 µM | 2% |
| COc1cc(NC(C)=O)c(Cl)cc1C(=O)Nc1nccs1 | Type-2 angiotensin II receptor (AGTR2, Homo sapiens, UniProt P50052) | cell-free assay | – | 10 µM | 2.7% |
| O=C(O)Cc1ccccc1OP(=O)(O)O | Signal transducer and activator of transcription 5A, SH2 (Homo sapiens, UniProt P42229) | ligand displacement, FP | – | 100 µM | 40% |
| CCCCCCCCCCCCNC(=S)NCCCC[C@H](NC(=O)OCc1ccccc1)C(=O)N[C@@H](Cc1c[nH]c2ccccc12)C(=O)N[C@@H](CCC(=O)O)C(N)=O | SIRT3 | enzyme activity, inhibitor | – | 10 µM | 21% |
| O=C(NC1CCC1)[C@H](Cc1c[nH]c2ccccc12)NC(=O)[C@H](CCCCNC(=S)NCc1n[nH]c(=S)o1)NS(=O)(=O)c1cccc(F)c1 | SIRT3 | enzyme activity, inhibitor | – | 30 µM | 12% |
| CCCCCCCCCCCCCC(=O)NCCCC[C@H](NS(C)(=O)=O)C(=O)N[C@H](C)C(=O)N[C@@H](CCCNC(=N)N)C(N)=O | SIRT3 | enzyme activity, inhibitor | – | 10 µM | 10% |

| SMILES | target | assay | test system | setting | inhibition |
| --- | --- | --- | --- | --- | --- |
| C[C@@H]1O[C@@H](OC[C@H]2O[C@@H](Oc3c(-c4ccc(O)cc4)oc4cc(O)cc(O)c4c3=O)[C@H](O[C@@H]3O[C@H](CO)[C@@H](O)[C@H](O)[C@H]3O)[C@@H](O)[C@@H]2O)[C@H](O)[C@H](O)[C@H]1O | PTGS1 | enzyme activity, inhibitor, absorbance | – | 50 µM | 72.6% |
| CC(=S)NCCCC[C@H](NC(=O)OCc1ccccc1)C(=O)N[C@@H](Cc1c[nH]c2ccccc12)C(=O)N[C@@H](CC(N)=O)C(N)=O | SIRT3 | enzyme activity, inhibitor | – | 10 µM | 14% |
| COc1ccc(-n2nc(OCCCN3CCCCC3)ccc2=O)cc1 | Transient receptor potential cation channel subfamily V member 1 (TRPV1, Homo sapiens, UniProt Q8NER1) | ligand displacement | – | 1 µM | 44.5% |
| Cc1ccc(C(=O)Nc2ccc(S(=O)(=O)O)c3cc(S(=O)(=O)O)cc(S(=O)(=O)O)c23)cc1NC(=O)c1cccc(NC(=O)Nc2cccc(C(=O)Nc3cc(C(=O)Nc4ccc(S(=O)(=O)O)c5cc(S(=O)(=O)O)cc(S(=O)(=O)O)c45)ccc3C)c2)c1 | SIRT3 | enzyme activity, inhibitor | – | 100 µM | 6% |
| C[C@@H]1O[C@@H](O[C@H]2[C@H](Oc3c(-c4ccc(O)cc4)oc4cc(O)cc(O)c4c3=O)O[C@H](CO[C@@H]3O[C@H](CO)[C@@H](O)[C@H](O)[C@H]3O)[C@@H](O)[C@@H]2O)[C@H](O)[C@H](O)[C@H]1O | PTGS1 | enzyme activity, inhibitor, absorbance | – | 50 µM | 76.2% |
| CCCCC[C@H]1CC(=O)c2cc(Cl)cc(Br)c2O1 | SIRT3 | enzyme activity, inhibitor, fluorescence | – | 200 µM | 3.9% |
| O=C1CC(CCNC(=S)NCCCC[C@H](NS(=O)(=O)c2cccc(F)c2)C(=O)N[C@@H](Cc2c[nH]c3ccccc23)C(=O)NC2CCC2)=NO1 | SIRT3 | enzyme activity, inhibitor | – | 10 µM | 40% |
| Cc1ncc([N+](=O)[O-])n1C(=NO)c1ccccc1C(F)(F)F | Fas-activated serine/threonine kinase (Homo sapiens, UniProt Q14296) | enzyme activity, inhibitor | – | 10 µM | 7.77% |
| O=c1c(O[C@@H]2O[C@H](CO)[C@@H](O)[C@H](O)[C@H]2O)c(-c2ccc(O)cc2)oc2cc(O)cc(O)c12 | PTGS1 | enzyme activity, inhibitor, absorbance | – | 50 µM | 66.9% |
| CCCCCC1CC(=O)c2cc(Cl)ccc2O1 (stereo not shown) | SIRT3 | enzyme activity, inhibitor, fluorescence | – | 200 µM | 6% |
| CNc1cc(Oc2cc(C(=O)Nc3cc(N4CCN(C)CC4)cc(C(F)(F)F)c3)ccc2C)ncn1 | STE20-related kinase adapter protein alpha (STRADA, Homo sapiens, UniProt Q7RTN6) | target engagement in cells, inhibitor, chemoproteomics | Huh-7 | 1 µM | -86.8% |
| CC(C)C1CC(=O)c2cc(Cl)cc(Br)c2O1 (stereo not shown) | SIRT3 | enzyme activity, inhibitor, fluorescence | – | 200 µM | 4.4% |
| O=C(NC1CCC1)[C@H](Cc1c[nH]c2ccccc12)NC(=O)[C@H](CCCCNC(=S)NCCn1nn[nH]c1=O)NS(=O)(=O)c1cccc(F)c1 | SIRT3 | enzyme activity, inhibitor | – | 100 µM | 10% |
| CCCCCC1C=Cc2cc(Cl)cc(Br)c2O1 (stereo not shown) | SIRT3 | enzyme activity, inhibitor, fluorescence | – | 200 µM | 2% |
| C[C@@H](NC(=O)[C@H](CCCCNC(=O)C(F)(F)F)NS(C)(=O)=O)C(=O)N[C@@H](CCCNC(=N)N)C(N)=O | SIRT3 | enzyme activity, inhibitor | – | 100 µM | 10% |
| CCCC1CC(=O)c2cc(Cl)cc(Br)c2O1 (stereo not shown) | SIRT3 | enzyme activity, inhibitor, fluorescence | – | 200 µM | 7% |
| O=C(c1ccc(Cl)cc1)N(Cc1ccccc1)C1CCCCC1 | GABRA1 | cell-free assay | – | 10 µM | -34.8% |
